For 30 compounds, outcome, activation and potentiation results are on record in PubChem BioAssay.

Assay [1] is described as follows: nonspecific flux increase, KCNQ1-free cells – parental CHO cells, counter-screen for KCNQ1 potentiator project (AID 493006;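 active = duplicate-averaged activation above buffer control mean plus 5 SD of those controls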;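 for activation: fluorescence ratio of max minus min over baseline after K+ and Tl+ depolarization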). Particulars: parental CHO-K1 cells, FluxOR thallium flux, at 10 µM; stronger effect = higher value. The essentials: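 Benchmarks – buffer and R-L3 controls · Assay system – untransfected host CHO-K1 cells with FluxOR thallium dye · Measure – fluorescence change ratio scaled 0% buffer, 100% R-L3 · Technique – kinetic thallium-flux fluorescence · Timing – overnight 37 °C plating, 90 min RT dye, 20 min compound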

The target in assay [2] is Potassium voltage-gated channel subfamily KQT member 1 (Homo sapiens) (UniProt P51787). The assay is described as follows: enhancement of KCNQ1 channel thallium flux – FluxOR thallium flux, CHO cells, duplicates, confirmation (AID 493007).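 For outcome: cells depolarized by a potassium plus thallium sulfate stimulus after compound.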 Conditions: KCNQ1 cell line, FluxOR thallium flux fluorescence, at 10 µM; stronger effect = higher value, % of reference activator effect, buffer zero. The essentials:
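Material: CHO cells stably expressing the KCNQ1 potassium channel / Times: dye 90 min then compound 20 min, both at room temperature / Detection: kinetic thallium influx fluorescence with FluxOR dye, 10 s baseline, 110 s post-stimulus / Benchmarks: buffer-only wells as 0% and R-L3 activator as 100% / Replicates: each compound tested in duplicate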

The target of assay [3] is Potassium voltage-gated channel subfamily KQT member 2 (Rattus norvegicus) (UniProt O88943). As to the kind of experiment: KCNQ2 thallium flux enhancement – KCNQ2-CHO-K1 cells, selectivity assay for KCNQ1 potentiator project (AID 493009;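 active = mean duplicate potentiation above the buffer control mean plus 5 SD of buffer wells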;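 note: assay conditions were tuned for KCNQ1 rather than KCNQ2 modulators; signal is max minus min fluorescence divided by baseline after thallium stimulus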). Particulars: FluxOR thallium flux fluorescence, at 10 µM; stronger effect = higher value, scaled: buffer 0, activator control 100.
Assay [4] concerns the target Potassium voltage-gated channel subfamily KQT member 1 (Homo sapiens) (UniProt P51787). The assay is described as follows: KCNQ1 activators by electrophysiology – IonWorks patch clamp, KCNQ1-CHO cells, orthogonal assay for KCNQ1 potentiator project, confirmation (AID 493184;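 active = current rise at least 3 SD above the untreated control mean in each of two repeat wells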). Particulars: automated patch clamp current, at 10 µM; stronger effect = higher value. The essentials:
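Probe or stimulus: depolarizing pulse to +40 mV from -90 mV; Material: CHO cells carrying KCNQ1; Compound: one dose, 10 µM final; Signal: automated voltage clamp, amphotericin B perforated patch; Read-out basis: percent current increase versus pre-compound level; Buffer or medium: pH 7.4 external bath; Replication: duplicates.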

Active and inactive are the calls of the source.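 Rule for the calls, unless noted: active = potentiation averaged over duplicate wells exceeding buffer-only control mean by more than 3 SD; inactive = the rest.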

Sequence of Potassium voltage-gated channel subfamily KQT member 1 (Homo sapiens) (P51787 whole entry, looked up): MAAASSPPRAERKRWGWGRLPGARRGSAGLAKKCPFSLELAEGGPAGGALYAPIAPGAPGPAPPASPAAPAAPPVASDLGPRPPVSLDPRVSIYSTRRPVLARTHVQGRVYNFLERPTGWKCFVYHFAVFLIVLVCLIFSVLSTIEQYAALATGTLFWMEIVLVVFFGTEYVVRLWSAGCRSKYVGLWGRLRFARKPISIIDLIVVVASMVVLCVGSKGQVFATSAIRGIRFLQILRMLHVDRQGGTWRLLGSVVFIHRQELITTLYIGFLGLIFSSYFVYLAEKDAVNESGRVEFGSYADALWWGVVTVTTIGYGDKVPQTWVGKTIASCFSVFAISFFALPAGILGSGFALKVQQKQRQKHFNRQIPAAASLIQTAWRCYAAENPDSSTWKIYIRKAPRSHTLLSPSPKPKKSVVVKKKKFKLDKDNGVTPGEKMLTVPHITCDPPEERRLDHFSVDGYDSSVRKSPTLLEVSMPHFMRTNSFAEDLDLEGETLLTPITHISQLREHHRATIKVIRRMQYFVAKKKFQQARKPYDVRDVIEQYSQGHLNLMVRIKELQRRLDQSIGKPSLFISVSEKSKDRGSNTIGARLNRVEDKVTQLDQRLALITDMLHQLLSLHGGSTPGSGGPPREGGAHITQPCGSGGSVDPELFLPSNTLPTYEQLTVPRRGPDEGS
Sequence of Potassium voltage-gated channel subfamily KQT member 2 (Rattus norvegicus) (O88943 whole entry, looked up): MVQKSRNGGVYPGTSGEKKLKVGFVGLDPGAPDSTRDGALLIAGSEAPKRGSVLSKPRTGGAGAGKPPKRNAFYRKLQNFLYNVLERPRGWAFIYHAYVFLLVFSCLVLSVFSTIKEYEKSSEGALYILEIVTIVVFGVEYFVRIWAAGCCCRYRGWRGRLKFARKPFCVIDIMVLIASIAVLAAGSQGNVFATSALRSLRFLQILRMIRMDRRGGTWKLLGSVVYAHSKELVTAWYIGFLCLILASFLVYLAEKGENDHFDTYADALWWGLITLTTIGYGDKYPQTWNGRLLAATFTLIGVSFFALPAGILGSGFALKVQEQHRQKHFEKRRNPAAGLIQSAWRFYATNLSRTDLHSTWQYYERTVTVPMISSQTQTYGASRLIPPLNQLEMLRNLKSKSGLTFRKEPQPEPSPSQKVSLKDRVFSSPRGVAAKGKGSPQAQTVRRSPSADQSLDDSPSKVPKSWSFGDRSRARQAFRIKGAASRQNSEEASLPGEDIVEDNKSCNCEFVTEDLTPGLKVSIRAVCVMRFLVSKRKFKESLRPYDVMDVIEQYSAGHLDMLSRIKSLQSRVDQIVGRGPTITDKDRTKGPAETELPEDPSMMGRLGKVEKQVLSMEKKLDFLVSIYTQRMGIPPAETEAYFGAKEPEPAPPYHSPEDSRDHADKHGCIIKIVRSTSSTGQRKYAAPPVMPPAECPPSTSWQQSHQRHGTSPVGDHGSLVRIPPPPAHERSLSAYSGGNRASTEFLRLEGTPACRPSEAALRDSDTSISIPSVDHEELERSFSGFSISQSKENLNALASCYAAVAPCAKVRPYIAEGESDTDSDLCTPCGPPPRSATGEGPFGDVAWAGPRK

Turning to `CC(=O)c1c(N)[nH]c(-c2ccccc2)nc1=S`, the result in assay [1], in assay [2], in assay [3] and in assay [4] was inactive.
Consider `CCOc1ccccc1NC(=O)C(=O)CC(=O)c1ccc(OC)cc1`, for which the activation in assay [1] was 164% (active). Moreover, the potentiation is 64.5% (active) in assay [2] and 216% (active) in assay [3]. Besides, the outcome in assay [4] was inactive.
As for `O=c1c2c3c(sc2[nH]c(=S)n1Cc1ccco1)CCC3`, the activation in assay [1] was 264% (active). Further, the values for the potentiation in assay [2] and in assay [3] were 108% (active) and 289% (active), respectively. Also, in assay [4], the outcome was inactive.
Turning to `C/C(=N\NC(=O)c1cc2ccccc2cc1O)c1cc2ccccc2o1`, the activation in assay [1] is 706% (active). Also, the results for the potentiation in assay [2] and in assay [3] were 478% (active) and 746% (active), respectively. For the same compound, the outcome in assay [4] was inactive.
`Cc1ccccc1C(=O)Nc1nc(=S)ss1`: the activation in assay [1] was 250% (active). In addition, the potentiation in assay [2] was 72% (active); in assay [3], 267% (active). The result in assay [4] was inactive.
For `CC1=NN(C(N)=S)C(=O)C1N=Nc1cccc(Cl)c1C` (stereo not given) the same measures were 1010% (active), 665% (active), 1230% (active) and “inactive”.
`CCOc1ccccc1C1CC(=O)Nc2cc3c(cc21)OCCO3` (stereo not given): the outcome in assay [1], in assay [2], in assay [3] and in assay [4] was inactive.
Regarding `Cc1ccc(/C(O)=C/C(=O)C(=O)NC23CC4CC(CC(C4)C2)C3)cc1`, the activation in assay [1] was 284% (active). The figures for the potentiation in assay [2] and in assay [3] were 167% (active) and 367% (active), respectively. Further, the outcome in assay [4] was inactive.
On to `CCNC(=S)Nc1scc(-c2ccccc2)c1C(=O)OCC`, for which the activation in assay [1] was 254% (active). Also, the potentiation in assay [2] is 44% (active); in assay [3], 214% (active). Also, the outcome in assay [4] was inactive.
Regarding `Cc1ccccc1NC(=O)C(=O)NNC(=O)COc1ccc2ccccc2c1`, in assay [1], the activation is 232% (active). Also, the potentiation is 93.5% (active) in assay [2] and 300% (active) in assay [3]. Also, the result in assay [4] was inactive.
For the compound `COc1ccc(Cl)cc1N(C)C(=O)CCNC(=O)Cn1cnc2ccccc2c1=O`, the outcome in assay [1] and in assay [4] was inactive. Further, the results for the potentiation in assay [2] and in assay [3] were 22.5% (active) and 157% (active), respectively.
On to `O=C(COc1ccccc1[N+](=O)[O-])Nc1cccnc1`, for which the activation in assay [1] was 186% (active). Moreover, the potentiation in assay [2] was 41.5% (active); in assay [3], 172% (active). Moreover, the result in assay [4] was inactive.
For `CC(C)c1ccc(OCC(=O)NNC(=S)NC(=O)c2ccco2)c(Br)c1` the same measures were 154% (active), 68.5% (active), 232% (active) and “inactive”.
On to `CC1(C)Cc2c(sc3[nH]c(=S)n(Cc4ccccc4)c(=O)c23)CO1`, for which the activation in assay [1] was 191% (active). In addition, the potentiation is 63% (active) in assay [2] and 198% (active) in assay [3]. The outcome in assay [4] was inactive.
For `CCc1nnc(SCC(=O)Nc2nnc(C)s2)n1CC1CCCO1` (stereo not given) the same measures were 278% (active), 86.5% (active), 274% (active) and “inactive”.
For the compound `Cc1ccc(-c2n[nH]c(=S)nc2-c2ccc(C)cc2)cc1`, the activation in assay [1] is 160% (active). The potentiation in assay [2] was 32% (active); in assay [3], 159% (active). Further, the result in assay [4] was inactive.
As to `CC1CCCN(c2ccc(C(=O)NCc3ccccc3)cn2)C1` (stereo not given), the activation in assay [1] is 155% (active). Besides, the figures for the potentiation in assay [2] and in assay [3] were 26% (active) and 152% (active), respectively. Moreover, the result in assay [4] was inactive.
Take `Cc1ccccc1CC(=O)NC1CCN(Cc2ccccc2)CC1`: the result in assay [1], in assay [2], in assay [3] and in assay [4] was inactive.
With `COc1ccc2cc(CCNC(=O)C3CCCC3)c(=O)[nH]c2c1`, the result in assay [1], in assay [2], in assay [3] and in assay [4] was inactive.
Take `Cc1ccc(C(=O)NC(=S)N(C)Cc2ccccc2)cc1`: in assay [1], the activation is 146% (active). Also, the potentiation was 46% (active) in assay [2] and 178% (active) in assay [3]. In assay [4], the outcome was inactive.
Regarding `Cn1c(=NC(=O)c2ccco2)sc2cccc(F)c21`, the result in assay [1], in assay [2], in assay [3] and in assay [4] was inactive.
Take `CC(CCc1ccccc1)NC(=O)c1ccccc1C(=O)O` (stereo not given): the result in assay [1], in assay [2], in assay [3] and in assay [4] was inactive.
For the compound `CCOc1ccc2nc(/N=C/c3c(C)[nH]n(-c4ccccc4)c3=O)sc2c1`, the activation in assay [1] was 370% (active). Further, the results for the potentiation in assay [2] and in assay [3] were 360% (active) and 661% (active), respectively. Also, in assay [4], the result was inactive.
On to `Cc1ccc(Nc2c([N+](=O)[O-])ccc3nonc23)c(C)c1`, for which the result in assay [1], in assay [2], in assay [3] and in assay [4] was inactive.
As for `COc1ccc(-n2c(=S)[nH]c3c(oc4ccccc43)c2=O)cc1`, the result in assay [1], in assay [2], in assay [3] and in assay [4] was inactive.
Turning to `Cc1ccc(C(=O)CC(=O)COc2ccc(Cl)cc2C)cc1`, the result in assay [1] and in assay [4] was inactive. Moreover, the potentiation was 180% (active) in assay [2] and 209% (active) in assay [3].
With `O=C(NCc1ccccc1)C(=O)NCC1CCCN1S(=O)(=O)c1cccs1` (stereo not given), the outcome in assay [1], in assay [2], in assay [3] and in assay [4] was inactive.
In the case of `Cc1cc(C)nc(NC(=O)/C=C/c2ccccc2Cl)n1`, the outcome in assay [1], in assay [2], in assay [3] and in assay [4] was inactive.
On to `CC(C)n1c(=S)[nH]c2scc(-c3cccs3)c2c1=O`, for which, in assay [1], the activation is 491% (active). Further, the potentiation was 200% (active) in assay [2] and 465% (active) in assay [3]. Also, in assay [4], the result was inactive.
On to `C=CCn1c(O)c(N=NC(=S)Nc2ccc(OC)c(Cl)c2)c2ccccc21`, for which, in assay [1], the activation is 191% (active). Besides, the potentiation in assay [2] is 57% (active); in assay [3], 215% (active). In addition, the outcome in assay [4] was inactive.
